Assay results as given in ChEMBL document CHEMBL1135860 (Bioorg Med Chem Lett, 2002).

Assays:
[1] = molecular target: T1, 5-hydroxytryptamine receptor 7 (Homo sapiens, UniProt P34969); experiment: Inhibition (at 1 uM) of radioligand [3H]LSD binding to human 5-hydroxytryptamine 7 receptor on HEK293 cells; assay type: cell-based
Summary of the method: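 Human 5-HT7 binding was run with membranes from HEK293 cells expressing the receptor, incubated with 3H-LSD. Clozapine was the standard. Displacement of radioligand was recorded as percent inhibition at 1 µM.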

[2] = molecular target: T1, 5-hydroxytryptamine receptor 7; experiment: Binding affinity towards human 5-hydroxytryptamine 7 receptor on HEK293 cells using radioligand [3H]LSD; assay type: cell-based
Summary of the method: (§1)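 Competition binding at human 5-HT7 receptor: membranes prepared from HEK293 cells expressing the receptor were incubated with 3H-LSD and a range of test concentrations. Clozapine was the reference standard. Ki values in nM were determined.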

[3] = molecular target: T1, 5-hydroxytryptamine receptor 7; experiment: Compound was tested for its binding affinity towards human 5-hydroxytryptamine 7 receptor from HEK293 cells using radioligand [3H]LSD; assay type: cell-based; summary of the method: as §1
[4] = molecular target: T2, 5-hydroxytryptamine receptor 1A (Homo sapiens) (UniProt P08908); experiment: Percent inhibition (at 1 uM) against 5-hydroxytryptamine 1A receptor
T2 sequence (whole entry): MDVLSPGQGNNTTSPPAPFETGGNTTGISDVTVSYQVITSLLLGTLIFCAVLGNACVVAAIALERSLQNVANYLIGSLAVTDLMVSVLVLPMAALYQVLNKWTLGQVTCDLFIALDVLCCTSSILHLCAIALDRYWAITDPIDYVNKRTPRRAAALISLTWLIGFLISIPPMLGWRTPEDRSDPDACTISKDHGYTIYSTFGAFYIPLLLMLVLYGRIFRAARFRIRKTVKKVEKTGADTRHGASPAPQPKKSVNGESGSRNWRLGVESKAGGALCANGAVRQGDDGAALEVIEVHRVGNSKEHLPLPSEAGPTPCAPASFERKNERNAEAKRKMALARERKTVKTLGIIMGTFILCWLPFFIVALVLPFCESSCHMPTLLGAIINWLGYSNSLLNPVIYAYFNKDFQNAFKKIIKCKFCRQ

[5] = molecular target: 5-hydroxytryptamine receptor 1B (Homo sapiens) (UniProt P28222); experiment: Percent inhibition (at 1 uM) against 5-hydroxytryptamine 1B receptor
[6] = molecular target: T3, 5-hydroxytryptamine receptor 1F (Homo sapiens) (UniProt P30939); experiment: Percent inhibition (at 1 uM) against 5-hydroxytryptamine 1F receptor
T3 sequence (whole entry): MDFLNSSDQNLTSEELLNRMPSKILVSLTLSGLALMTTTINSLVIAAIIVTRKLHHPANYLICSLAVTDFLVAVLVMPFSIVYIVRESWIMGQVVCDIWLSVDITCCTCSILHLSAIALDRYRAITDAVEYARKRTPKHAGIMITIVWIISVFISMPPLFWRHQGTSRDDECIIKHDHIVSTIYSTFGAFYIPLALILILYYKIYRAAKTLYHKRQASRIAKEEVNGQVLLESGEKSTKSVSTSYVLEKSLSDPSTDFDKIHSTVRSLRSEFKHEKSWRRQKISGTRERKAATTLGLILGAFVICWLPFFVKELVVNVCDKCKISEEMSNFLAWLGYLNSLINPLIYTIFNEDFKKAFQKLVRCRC

[7] = molecular target: 5-hydroxytryptamine receptor 2A (Homo sapiens) (UniProt P28223); experiment: Percent inhibition (at 1 uM) against 5-hydroxytryptamine 2A receptor
[8] = molecular target: 5-hydroxytryptamine receptor 1D (Homo sapiens) (UniProt P28221); experiment: Percent inhibition (at 1 uM) against 5-hydroxytryptamine 1D receptor
[9] = molecular target: T4, 5-hydroxytryptamine receptor 2C (Homo sapiens) (UniProt P28335); experiment: Percent inhibition (at 1 uM) against 5-hydroxytryptamine 2C receptor
T4 sequence (whole entry): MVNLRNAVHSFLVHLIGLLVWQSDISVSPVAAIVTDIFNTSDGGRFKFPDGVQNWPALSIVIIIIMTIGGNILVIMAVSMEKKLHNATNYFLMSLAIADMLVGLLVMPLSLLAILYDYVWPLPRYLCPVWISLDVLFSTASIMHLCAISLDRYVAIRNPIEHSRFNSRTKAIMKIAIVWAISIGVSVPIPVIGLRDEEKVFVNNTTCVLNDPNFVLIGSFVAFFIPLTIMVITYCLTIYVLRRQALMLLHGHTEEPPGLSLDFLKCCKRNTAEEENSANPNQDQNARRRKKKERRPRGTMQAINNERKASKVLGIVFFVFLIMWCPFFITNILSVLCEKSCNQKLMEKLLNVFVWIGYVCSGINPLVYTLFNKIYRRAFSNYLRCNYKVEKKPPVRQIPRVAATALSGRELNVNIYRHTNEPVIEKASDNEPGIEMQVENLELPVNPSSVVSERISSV

[10] = molecular target: T5, D(4) dopamine receptor (Homo sapiens) (UniProt P21917); experiment: Percent inhibition (at 1 uM) against Dopamine receptor D4
T5 sequence (whole entry): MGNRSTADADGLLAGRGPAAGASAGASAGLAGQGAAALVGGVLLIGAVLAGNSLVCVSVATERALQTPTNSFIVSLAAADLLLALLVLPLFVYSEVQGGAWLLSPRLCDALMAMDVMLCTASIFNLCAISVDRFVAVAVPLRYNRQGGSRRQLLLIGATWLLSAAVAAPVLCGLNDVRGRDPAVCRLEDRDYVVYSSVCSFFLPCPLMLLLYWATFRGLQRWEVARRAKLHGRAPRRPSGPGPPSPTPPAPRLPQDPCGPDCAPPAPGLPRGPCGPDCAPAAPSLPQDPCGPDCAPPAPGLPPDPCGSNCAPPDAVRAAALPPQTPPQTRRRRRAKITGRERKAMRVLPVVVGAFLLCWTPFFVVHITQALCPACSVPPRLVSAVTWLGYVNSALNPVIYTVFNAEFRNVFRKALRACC

[11] = molecular target: D(1A) dopamine receptor (Homo sapiens) (UniProt P21728); experiment: Percent inhibition (at 1 uM) against Dopamine receptor D1
[12] = molecular target: D(2) dopamine receptor (Homo sapiens) (UniProt P14416); experiment: Percent inhibition (at 1 uM) against Dopamine receptor D2
[13] = molecular target: D(1B) dopamine receptor (Homo sapiens) (UniProt P21918); experiment: Percent inhibition (at 1 uM) against dopamine D5 receptor
[14] = molecular target: D(3) dopamine receptor (Homo sapiens) (UniProt P35462); experiment: Percent inhibition (at 1 uM) against Dopamine receptor D3
[15] = molecular target: Muscarinic acetylcholine receptors; M1 & M2 (Homo sapiens) (UniProt P11229+P08172); experiment: Percent inhibition (at 1 uM) against Muscarinic acetylcholine receptor M1- Muscarinic acetylcholine receptor M2; assay type: protein assay
[16] = molecular target: 5-hydroxytryptamine receptor 6 (Homo sapiens, UniProt P50406); experiment: Compound was tested for its binding affinity towards 5-hydroxytryptamine 6 receptor
Sequence of 5-hydroxytryptamine receptor 6 (P50406 whole entry): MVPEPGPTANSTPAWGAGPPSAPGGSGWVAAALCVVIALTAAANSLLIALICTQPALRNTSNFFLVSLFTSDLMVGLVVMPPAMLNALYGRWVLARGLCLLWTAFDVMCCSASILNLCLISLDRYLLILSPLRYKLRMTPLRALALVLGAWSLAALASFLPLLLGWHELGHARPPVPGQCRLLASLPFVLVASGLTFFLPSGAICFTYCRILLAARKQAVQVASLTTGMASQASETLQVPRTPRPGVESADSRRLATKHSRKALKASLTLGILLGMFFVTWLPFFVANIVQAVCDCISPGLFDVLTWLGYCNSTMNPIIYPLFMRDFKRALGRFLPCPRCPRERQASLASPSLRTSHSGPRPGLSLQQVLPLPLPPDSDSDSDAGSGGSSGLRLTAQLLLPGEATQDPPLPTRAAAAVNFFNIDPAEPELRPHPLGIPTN

T1 sequence (P34969 whole entry): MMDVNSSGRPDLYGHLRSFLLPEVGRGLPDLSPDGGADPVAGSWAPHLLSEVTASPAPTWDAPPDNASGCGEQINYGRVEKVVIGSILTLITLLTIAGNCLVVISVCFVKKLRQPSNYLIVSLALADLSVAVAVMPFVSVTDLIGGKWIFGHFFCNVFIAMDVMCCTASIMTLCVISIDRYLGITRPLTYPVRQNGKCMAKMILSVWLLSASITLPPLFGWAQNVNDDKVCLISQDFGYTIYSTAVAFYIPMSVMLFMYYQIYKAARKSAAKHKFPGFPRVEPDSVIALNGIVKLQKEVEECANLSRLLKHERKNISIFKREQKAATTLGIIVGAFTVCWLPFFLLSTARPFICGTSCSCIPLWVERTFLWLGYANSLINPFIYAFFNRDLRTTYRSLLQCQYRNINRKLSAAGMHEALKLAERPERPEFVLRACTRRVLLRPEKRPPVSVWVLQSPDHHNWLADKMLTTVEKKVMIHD
Sequence of D(1A) dopamine receptor (Homo sapiens) (P21728 whole entry): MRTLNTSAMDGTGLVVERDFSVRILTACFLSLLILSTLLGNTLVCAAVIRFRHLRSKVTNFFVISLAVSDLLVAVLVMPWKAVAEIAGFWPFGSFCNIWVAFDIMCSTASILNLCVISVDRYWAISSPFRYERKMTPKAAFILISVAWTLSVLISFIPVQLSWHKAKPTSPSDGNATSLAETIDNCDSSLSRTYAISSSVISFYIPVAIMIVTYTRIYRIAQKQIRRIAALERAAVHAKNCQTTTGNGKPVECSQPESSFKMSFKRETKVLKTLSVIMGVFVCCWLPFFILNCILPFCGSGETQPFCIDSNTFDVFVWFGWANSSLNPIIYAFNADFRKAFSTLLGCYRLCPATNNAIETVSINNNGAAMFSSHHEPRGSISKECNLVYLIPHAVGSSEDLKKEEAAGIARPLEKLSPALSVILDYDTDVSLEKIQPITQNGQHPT
Sequence of D(3) dopamine receptor (Homo sapiens) (P35462 whole entry): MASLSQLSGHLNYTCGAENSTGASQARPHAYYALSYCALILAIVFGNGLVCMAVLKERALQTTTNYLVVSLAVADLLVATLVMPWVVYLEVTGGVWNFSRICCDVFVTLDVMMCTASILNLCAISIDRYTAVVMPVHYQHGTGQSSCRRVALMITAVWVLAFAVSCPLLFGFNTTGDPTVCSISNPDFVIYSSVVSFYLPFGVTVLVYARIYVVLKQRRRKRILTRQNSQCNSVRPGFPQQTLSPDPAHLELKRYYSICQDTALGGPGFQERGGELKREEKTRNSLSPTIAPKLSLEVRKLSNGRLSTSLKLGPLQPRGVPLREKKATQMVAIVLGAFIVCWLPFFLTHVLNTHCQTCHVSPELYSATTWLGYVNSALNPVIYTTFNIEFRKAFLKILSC
Sequence of 5-hydroxytryptamine receptor 1D (Homo sapiens) (P28221 whole entry): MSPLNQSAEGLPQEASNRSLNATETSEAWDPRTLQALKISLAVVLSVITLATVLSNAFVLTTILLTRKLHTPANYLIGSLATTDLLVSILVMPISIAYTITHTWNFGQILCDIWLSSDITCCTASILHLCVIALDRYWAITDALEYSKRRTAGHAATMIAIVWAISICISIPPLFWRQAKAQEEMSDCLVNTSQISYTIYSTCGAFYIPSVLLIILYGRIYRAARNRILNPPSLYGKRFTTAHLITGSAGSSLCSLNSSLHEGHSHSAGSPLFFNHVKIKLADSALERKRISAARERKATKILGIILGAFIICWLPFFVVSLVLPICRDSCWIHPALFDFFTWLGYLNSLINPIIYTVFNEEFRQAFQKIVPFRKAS
Sequence of 5-hydroxytryptamine receptor 1B (Homo sapiens) (P28222 whole entry): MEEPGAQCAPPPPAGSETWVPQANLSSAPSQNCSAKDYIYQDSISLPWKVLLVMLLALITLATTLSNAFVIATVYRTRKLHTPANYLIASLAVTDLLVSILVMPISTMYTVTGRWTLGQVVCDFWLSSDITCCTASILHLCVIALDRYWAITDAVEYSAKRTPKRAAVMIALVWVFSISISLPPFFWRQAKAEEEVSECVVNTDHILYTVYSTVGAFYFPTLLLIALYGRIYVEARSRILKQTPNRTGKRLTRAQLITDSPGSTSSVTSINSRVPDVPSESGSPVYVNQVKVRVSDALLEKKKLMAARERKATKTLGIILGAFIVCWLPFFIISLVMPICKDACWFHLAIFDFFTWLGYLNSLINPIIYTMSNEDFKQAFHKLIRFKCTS
Sequence of 5-hydroxytryptamine receptor 2A (Homo sapiens) (P28223 whole entry): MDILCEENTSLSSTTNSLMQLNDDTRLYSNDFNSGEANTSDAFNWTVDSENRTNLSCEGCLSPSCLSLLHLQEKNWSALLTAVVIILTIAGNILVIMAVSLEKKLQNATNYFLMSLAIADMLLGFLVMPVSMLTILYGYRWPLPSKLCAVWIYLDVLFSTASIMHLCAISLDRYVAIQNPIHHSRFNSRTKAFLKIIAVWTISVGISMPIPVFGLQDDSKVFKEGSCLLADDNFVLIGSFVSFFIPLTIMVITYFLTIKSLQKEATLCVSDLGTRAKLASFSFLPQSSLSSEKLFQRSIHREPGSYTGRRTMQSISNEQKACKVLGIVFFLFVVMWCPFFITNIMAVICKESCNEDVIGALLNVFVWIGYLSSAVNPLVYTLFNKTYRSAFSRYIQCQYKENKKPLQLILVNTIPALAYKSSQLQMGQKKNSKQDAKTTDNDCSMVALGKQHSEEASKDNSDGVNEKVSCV
Sequence of D(2) dopamine receptor (Homo sapiens) (P14416 whole entry): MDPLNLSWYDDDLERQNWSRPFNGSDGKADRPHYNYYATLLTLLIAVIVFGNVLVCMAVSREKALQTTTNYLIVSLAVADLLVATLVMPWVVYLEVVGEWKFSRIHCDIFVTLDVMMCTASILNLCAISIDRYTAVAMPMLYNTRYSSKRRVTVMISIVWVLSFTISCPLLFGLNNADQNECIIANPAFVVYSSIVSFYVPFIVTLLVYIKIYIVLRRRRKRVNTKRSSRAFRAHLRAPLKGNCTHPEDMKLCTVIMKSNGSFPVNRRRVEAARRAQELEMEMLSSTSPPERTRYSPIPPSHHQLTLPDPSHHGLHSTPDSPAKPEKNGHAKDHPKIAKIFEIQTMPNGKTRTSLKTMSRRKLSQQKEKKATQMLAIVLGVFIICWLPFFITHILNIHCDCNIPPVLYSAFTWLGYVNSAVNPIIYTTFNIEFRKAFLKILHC
Sequence of D(1B) dopamine receptor (Homo sapiens) (P21918 whole entry): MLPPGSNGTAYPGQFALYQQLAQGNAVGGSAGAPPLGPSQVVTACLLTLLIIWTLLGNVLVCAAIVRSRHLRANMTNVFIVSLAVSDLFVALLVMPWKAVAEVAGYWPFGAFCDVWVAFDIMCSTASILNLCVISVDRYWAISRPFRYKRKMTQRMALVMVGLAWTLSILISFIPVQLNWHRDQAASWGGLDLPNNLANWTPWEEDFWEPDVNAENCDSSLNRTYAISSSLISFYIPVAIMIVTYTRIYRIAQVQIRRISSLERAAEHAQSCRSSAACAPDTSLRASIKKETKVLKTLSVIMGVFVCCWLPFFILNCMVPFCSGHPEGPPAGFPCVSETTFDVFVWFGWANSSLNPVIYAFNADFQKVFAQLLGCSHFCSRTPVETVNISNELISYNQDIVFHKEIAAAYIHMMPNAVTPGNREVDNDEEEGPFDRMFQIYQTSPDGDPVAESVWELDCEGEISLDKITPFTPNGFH

Compound	inhibition [1]	Ki [2]	other results
Brc1cccc2ccn(CCN3CCN4CCCCC4C3)c12 (stereo not given)	13%		
CC(C)N1CCCN(CCn2ccc3ccc(Br)cc32)CC1	92%	14 nM	
Brc1ccc2ccn(CCN3CCN(C4CCCCC4)CC3)c2c1	36%		
FC(F)(F)c1ccc2ccn(CCN3CCCN4CCCCC4C3)c2c1 (stereo not given)		7 nM	
CCc1ccc2ccn(CCN3CCCN(C)CC3)c2c1	66%	166 nM	
CC(C)c1ccc2ccn(CCN3CCCN(C)CC3)c2c1	72%	145 nM	
CN1CCCN(CCn2ccc3cccc(Br)c32)CC1	18%		
CC(C)CN1CCCN(CCn2ccc3ccc(Br)cc32)CC1	95%	37 nM	
CN1CCCN(CCn2ccc3ccc(C(N)=O)cc32)CC1	33%		
Brc1ccc2ccn(CCN3CCCN(C4CCCCC4)CC3)c2c1	96%	17 nM	
CN1CCCN(CCn2ccc3ccc(C(C)(C)O)cc32)CC1	6%		
C[C@H](Nc1nc(N)nc(NC[C@H]2C[C@@H]2c2ccc(F)cc2)n1)c1ccccc1			IC50 [3]: < 50 nM
CN1CCCN(CCn2ccc3ccc(F)cc32)CC1	60%	288 nM	
CC1CN(CCn2ccc3ccc(Br)cc32)CC(C)N1 (stereo not given)	26%		
Brc1ccc2ccn(CCN3CCCN(C4CC4)CC3)c2c1	96%	16 nM	
CN1CCCN(CCn2ccc3ccc(N)cc32)CC1	0%		
CN1CCCN(CCn2ccc3ccc([N+](=O)[O-])cc32)CC1	72%	139 nM	
Clc1ccc2ccn(CCN3CCCN4CCCCC4C3)c2c1 (stereo not given)		10 nM	
Cc1cccc(S(=O)(=O)N(C)[C@H](C)CCN2CCC(C)CC2)c1 [SB-258719]			Ki ([2]; hek293): 32 nM
CN1CCCN(CCn2ccc3ccc(Br)cc32)CC1	93%	31 nM	
Brc1ccc2ccn(CCN3CCCN(CC4CC4)CC3)c2c1	95%	9 nM	
Cc1cccc(C#N)c1-c1cccc2c1-c1cccc3c1[C@@H](C2)N(C)CC3		1 nM	
CN1CCCN(CCn2ccc3cc(Br)ccc32)CC1	65%	88 nM	
Brc1ccc2ccn(CCN3CCCN4CCCCC4C3)c2c1 (stereo not given)	99%	3 nM	inhibition [4]: 1%; inhibition [5]: 0%; inhibition [6]: 0%; inhibition [7]: 20%; inhibition [8]: 0%; inhibition [9]: 26%; inhibition [10]: 4%; inhibition [11]: 2%; inhibition [12]: 15%; inhibition [13]: 17%; inhibition [14]: 27%; inhibition [15]: 35%; Ki [16]: 4070 nM

Compound	inhibition [1]	Ki [2]	other results
CN1CCCN(CCn2ccc3ccc(OCc4ccccc4)cc32)CC1	28%	182 nM	
C=Cc1ccc2ccn(CCN3CCCN(C)CC3)c2c1	79%	109 nM	
Brc1ccc2c(ccn2CCN2CCN3CCCCC3C2)c1 (stereo not given)	65%	158 nM	
COc1ccc2ccn(CCN3CCCN(C)CC3)c2c1	50%	1570 nM	
Cc1ccc2ccn(CCN3CCCN(C)CC3)c2c1	62%	125 nM	
CC1CN(CCn2ccc3ccc(Br)cc32)CCN1 (stereo not given)	52%		
CN1CCCN(CCn2ccc3c(Br)cccc32)CC1	33%		
Brc1ccc2ccn(CCN3CCN4CCCC4C3)c2c1 (stereo not given)	72%		
CN1CCCN(CCn2ccc3ccc(-c4cccnc4)cc32)CC1	35%		
CN1CCCN(CCn2ccc3ccc(-c4ccsc4)cc32)CC1	68%	109 nM	
C=C(C)c1ccc2ccn(CCN3CCCN(C)CC3)c2c1	72%	70 nM	
Brc1ccc2ccn(CCN3CCC4CCCCN4CC3)c2c1 (stereo not given)	71%		
CC(C)(C)CN1CCCN(CCn2ccc3ccc(Br)cc32)CC1	70%	163 nM	
C#Cc1ccc2ccn(CCN3CCCN(C)CC3)c2c1	79%	140 nM	
CN1CCCN(CCn2ccc3ccc(O)cc32)CC1	28%		
Brc1ccc2ccn(CCN3CCN4CCCCC4C3)c2c1 (stereo not given)	78%	70 nM	
Brc1cccc2c1ccn2CCN1CCN2CCCCC2C1 (stereo not given)	43%		
Brc1ccc2ccn(CCN3CCCN(C4CCCC4)CC3)c2c1	98%	10 nM	
Brc1ccc2ccn(CCN3CCCNCC3)c2c1	77%		
CN1CCCN(CCn2ccc3ccc(Cl)cc32)CC1	85%	34 nM	
Brc1ccc2ccn(CCN3CCNCC3)c2c1	61%		
CN1CCCN(CCn2ccc3ccc(C(F)(F)F)cc32)CC1	89%	23 nM	
Brc1ccc2ccn(CCN3CCCN(c4ccccc4)CC3)c2c1	18%		
